Test results from publication PMC5708134 (Chemical research in toxicology, 2017).
pEC50, pIC50, pKi: −log10 of the molar value. “And” between values parts separate entries of the source, which are not always exact repeats. Equal entries are not always repeated. “Also recorded” adds a separate entry of the source.

Tests used:
Assay type in all cases: biochemical
[1] = molecular target: T1, recombinant human DCXR (Homo sapiens, UniProt Q7Z4W1); test: Xylitol dehydrogenation
In short: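 Recombinant His-tagged human DCXR (E. coli-expressed, Ni-NTA purified) oxidized xylitol in 0.1 mL reactions: 100 mM glycine buffer pH 9.5, 3 mM MgCl2, NADP+ and xylitol. Reactions were started by adding enzyme. NADPH formation was followed as the absorbance change at 340 nm in a microplate reader.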

[2] = molecular target: T1, recombinant human DCXR; test: Inhibition of quinone redox cycling by DCXR; details: for Type of inhibition: inhibition of redox cycling with 9,10-phenanthrenequinone
In short: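 Assay for redox cycling by His-tagged human DCXR (E. coli-expressed, Ni-NTA purified). Superoxide was measured as acetylated cytochrome c reduction at 550 nm. 100 μL mixes: 50 mM potassium phosphate pH 7.8, 50 μM acetylated cytochrome c, 0.2 mM NADPH, 20 μM 9,10-phenanthrenequinone, 1.2 or 1.6 μg DCXR, varied inhibitor. Competitive Ki was taken from Lineweaver–Burk plots.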

[3] = molecular target: T1, recombinant human DCXR; test: L-xylulose reduction by recombinant DCXR, substrate kinetics; details: for Km / kcat: pH 7.0
In short: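 Enzyme: recombinant His-tagged human DCXR from E. coli BL21(DE3), Ni-NTA purified. Reduction was assayed in 100 mM phosphate buffer pH 7.0 and started by adding enzyme. Initial rates of NADPH oxidation were read at 340 nm in a microplate reader. Rates were converted using NAD(P)H calibration curves made in the reaction mix.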

[4] = molecular target: T1, recombinant human DCXR; test: Chemical redox cycling by DCXR; details: for pEC50: EC50, half maximal concentration of quinones activating H2O2 production by redox cycling with DCXR, 5 μg/ml recombinant DCXR and 200 μM NADH; for Km / kcat: redox cycling
[5] = molecular target: T1, recombinant human DCXR; test: Inhibition of diacetyl reduction by DCXR
In short: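 Human DCXR, His-tagged, expressed in E. coli BL21(DE3) with 0.5 mM IPTG (4 h, 37 °C), Ni-NTA purified. 100 μL mixes: 600 μM NADH, 2 mM diacetyl, 1–2 μg DCXR, plus quinone inhibitor. Acetoin formed was quantified by HPLC against a standard calibration curve. Inhibition type and Ki were derived from kinetic analysis.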

[6] = molecular target: T1, recombinant human DCXR; test: Diacetyl reduction by recombinant DCXR
[7] = molecular target: T1, recombinant human DCXR; test: Oxygen consumption during DCXR redox cycling; details: 600 μM NADH, 20 μM 9,10-phenanthrenequinone
In short: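 Clark-type oxygen electrode measurements used 16 μg recombinant human DCXR per 0.8 mL reaction. NADH and 9,10-phenanthrenequinone were run first to set a stable baseline, then DCXR was added to start the reaction. Diacetyl was added either after DCXR or at time zero (pretreatment). Short-chain fatty acids were added at set time points during cycling.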

[8] = xylulose varied, 0.6 mM NADPH fixed
[9] = quinone varied, 200 μM NADPH fixed
[10] = inhibition of diacetyl reduction
[11] = NADPH varied, 20 μM 9,10-PQ fixed
[12] = NADPH varied, 6 mM xylulose fixed
[13] = NADPH varied, 2 mM diacetyl fixed, pH 7.0
[14] = Ki, inhibition of diacetyl reduction

T1 sequence (Q7Z4W1 whole entry): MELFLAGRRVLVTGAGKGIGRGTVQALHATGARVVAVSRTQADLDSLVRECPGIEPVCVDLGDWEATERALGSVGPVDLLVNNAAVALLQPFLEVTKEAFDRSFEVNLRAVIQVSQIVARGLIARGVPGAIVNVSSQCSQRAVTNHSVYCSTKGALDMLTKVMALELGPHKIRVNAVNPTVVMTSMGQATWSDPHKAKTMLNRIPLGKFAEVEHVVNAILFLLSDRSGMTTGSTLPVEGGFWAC

For NC(=O)c1ccc[n+]([C@@H]2O[C@H](COP(=O)([O-])OP(=O)(O)OC[C@H]3O[C@@H](n4cnc5c(N)ncnc54)[C@H](OP(=O)(O)O)[C@@H]3O)[C@@H](O)[C@H]2O)c1 [NADP(+)], the kcat ([1]; NADP(+) varied, 200 mM xylitol fixed) was 1.7 S^−1, the Km ([1]; NADP(+) varied, 200 mM xylitol fixed, 100 mM glycine buffer with 3 mM MgCl2) was 110 µM and the Vmax ([1]; oxidation of xylitol using NADP+ as the cofactor) was 70.9 µM/min.
O=C(CO)[C@H](O)[C@@H](O)CO [L-xylulose] was tested, and the Type of inhibition [2] was “competitive inhibitors; also recorded: competitive type inhibition”, the Type of inhibition ([2]; listed as Xylulose) was “competitive” and the Vmax ([3]; reduction of L-xylulose using NADPH as the cofactor) was 33.8 µM/min. The Km [3, 8] was 503 µM and the kcat [3, 8] was 1.09 S^−1.
For O=C1C=CC(=O)c2ccccc21 [1,4-naphthoquinone], the pEC50 [4] was 5.27, the Km [4, 9] was 10.8 µM and the kcat [4, 9] was 0.0283 s⁻¹. For the same molecule, the pIC50 [5] was 4.93, the pKi [5] was 5.27 and the Type of inhibition [5, 10] was “competitive”.
NC(=O)C1=CN([C@@H]2O[C@H](COP(=O)(O)OP(=O)(O)OC[C@H]3O[C@@H](n4cnc5c(N)ncnc54)[C@H](OP(=O)(O)O)[C@@H]3O)[C@@H](O)[C@H]2O)C=CC1 [NADPH] showed a Km [4, 11] of 31 µM, a kcat [4, 11] of 0.115 s⁻¹ and a Km [3, 12] of 24 µM. The kcat [3, 12] was 1.55 S^−1, the Vmax ([6]; NADPH at fixed concentration of diacetyl) was 30.9 µM/min and the Km [6, 13] was 90 µM. The kcat [6, 13] was 1.6 S^−1 and 1.60 S^−1.
CCCCCCC(=O)O [heptanoic acid] showed a pIC50 [2] of 1.60 and a pIC50 [5] of 1.70.
Work on O=C1C(=O)c2ccccc2-c2ccccc21 [9,10-phenanthrenequinone] yielded a pEC50 [4] of 5.77, a pIC50 [5] of 5.03 and a pKi [5, 14] of 5.37. The Type of inhibition [5, 10] was “competitive”.
For CC(=O)C(C)=O [diacetyl, 2,3-butanedione], the pKi [2] was 3.72, the Type of inhibition [2] was “competitive inhibitors; also recorded: competitive type inhibition” and the Type of inhibition ([2]; listed as Diacetyl) was “competitive”. For the same molecule, the inhibition at 5000 µM ([2]; read-out: Inhibition of menadione-stimulated superoxide anion formation) was about 75%, the kcat ([6]; diacetyl varied, 200 μM NADPH fixed, pH 7.0) was 5.80 S^−1 and the “Effect on oxygen consumption during redox cycling” value (from here on “Effect”) ([7]; diacetyl 5 mM) was “Inhibition of oxygen consumption”.
With O=C1C=Cc2ccccc2C1=O [1,2-naphthoquinone] the pEC50 [4] was 5.82, the pIC50 [5] was 5.54 and the pKi [5, 14] was 5.85 and 5.87. For the same molecule, the Type of inhibition [5, 10] was “competitive”.
For CCCCC(=O)O [pentanoic acid], the pIC50 [2] was 1.55 and the pIC50 [5] was 2.36.
In the case of CCCCCC(=O)O [hexanoic acid], the pIC50 [2] was 1.44, the “Effect” value ([7]; hexanoic acid 50 mM) was “Inhibition of oxygen consumption” and the pIC50 [5] was 2.21.
In the case of CC1=CC(=O)c2ccccc2C1=O [menadione, 2-methyl-1,4-naphthoquinone], the pIC50 [5] was 4.28, the pKi [5] was 4.61 and the Type of inhibition [5, 10] was “competitive type of inhibition”. For the same molecule, the inhibition at 300 µM ([5]; read-out: Inhibition of DCXR mediated reduction of diacetyl) was over 90%.
With CCCC(=O)O [butyric acid] the pIC50 [2] was 2.17, the “Effect” value ([7]; butyric acid 10 mM) was “Inhibition of oxygen consumption” and the pIC50 [5] was 3.02.
